S100A4 MyoIIA: blocks human S100A4 binding to myosin IIA peptide; P26447; S100A4/TAMRA-MyoIIA peptide fluorescence polarization; inhibition, % at 10.7 µM; 360,000 compounds, 0.14% hits; AID 652163;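 active means mean inhibition of at least 70% across replicates, with every replicate also reaching that level; inconclusive means mean inhibition reaches 70% but some replicates fall short; inactive means mean inhibition below 70%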
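Material: S100A4 monomer protein | Medium: HEPES pH 7.2 with CaCl2, KCl, NaCl, DTT, Triton | Reagent: Labelled myosin peptide probe, 5 nM | Doses: One dose per compound | Times: 5 min incubation before reading | Benchmarks: Neutral control DMSO, positive control TFP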
MLL AF4-AF9 inh: inhibitors of human MLL-AF4/AF9 interaction | P42568 | AlphaScreen, biotin-AF4 peptide binding to FLAG-AF9 | inhibition, % at 10 µM | 350,000 compounds, 0.47% hits | AID 651704;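 active means every replicate reaching a set inhibition limit, whatever the replicate mean, cut at about 25% in these data; inconclusive means mean inhibition reaches that limit but some replicates miss it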;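 further: 0% = plate neutral control median and 100% = total signal loss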
Target sequence (P42568 whole entry, looked up): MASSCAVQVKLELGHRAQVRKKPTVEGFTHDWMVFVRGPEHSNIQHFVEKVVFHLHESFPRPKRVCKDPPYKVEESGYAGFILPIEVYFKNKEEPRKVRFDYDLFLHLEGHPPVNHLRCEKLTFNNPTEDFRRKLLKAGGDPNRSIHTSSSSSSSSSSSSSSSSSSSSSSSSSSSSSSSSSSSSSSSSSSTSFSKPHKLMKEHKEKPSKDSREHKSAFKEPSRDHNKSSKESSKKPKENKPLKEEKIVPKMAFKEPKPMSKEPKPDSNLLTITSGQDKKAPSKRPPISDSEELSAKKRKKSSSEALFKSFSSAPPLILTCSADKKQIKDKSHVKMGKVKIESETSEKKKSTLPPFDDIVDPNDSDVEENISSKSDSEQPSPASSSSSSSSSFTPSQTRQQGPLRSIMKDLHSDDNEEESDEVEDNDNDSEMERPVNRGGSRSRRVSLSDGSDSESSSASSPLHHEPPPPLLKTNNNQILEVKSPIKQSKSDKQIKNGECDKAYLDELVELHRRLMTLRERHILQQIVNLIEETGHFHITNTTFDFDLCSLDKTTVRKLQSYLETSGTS
CaV13 ICDI inh: Disruptors of the CACNA1D IQ motif to Ca2+-dependent inactivation inhibitor domain association, primary screening, Förster resonance energy transfer in intact living …. AID 743397. 340,000 compounds, 0.098% hits. inhibition, % at 12.3 µM. HEK cells, CFP/YFP FRET ICDI-IQ, plate reader, 10 min; percent FRET-ratio fall versus neutral wells;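 active means mean replicate inhibition of at least 30% and at least 1% of replicates passing that level; inconclusive means only one of the two criteria is met; inactive means neither criterion is met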;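 further: 0% = median of the neutral control wells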
SIRT5 block: sirtuin-5 (human) deacylase inhibition. Purified SirT5, succinyl-peptide AMC, trypsin-coupled fluorescence. 330,000 compounds, 1.1% hits. Q9NXA8. inhibition, % at 15 µM; in the data active means inhibition above about 15%; inconclusive means no clear call, values can overlap the other calls
DENV2 CPE rescue: protects cells from dengue virus 2 cytopathic effect | DENV2-infected cells, cytopathic effect rescue, plate reader | CPE inhibition, % at 9.99 µM | 350,000 compounds, 1.7% hits | AID 651640; in the data active means CPE inhibition above about 20%, passing the limit was not always enough; inconclusive means no clear call, values can overlap the other calls; tested in BHK-21 cells;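 further: 0% = median of neutral control wells and 100% = median of positive control wells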
* hit, by the source's call; ? = inconclusive; nt = no result shown. Only some compounds are listed: those with a hit (about 2.7% of all), similar ones and a draw of the others.

SMILES	S100A4 MyoIIA	MLL AF4-AF9 inh	CaV13 ICDI inh	SIRT5 block	DENV2 CPE rescue
Cc1noc(C)c1S(=O)(=O)Nc1ccc2c(c1)C(=O)N([C@H](C)CO)C[C@@H](C)[C@@H](CN(C)S(=O)(=O)c1ccc(F)cc1)O2	-22	-2	nt	-2	-8
COCC(=O)N(C)C[C@@H]1Oc2cc(-c3ccncc3)ccc2S(=O)(=O)N([C@@H](C)CO)C[C@H]1C	16	-2	nt	9	-6
C#CCOCCOCCOCCNc1nc(N2CCN(C(=O)[C@H](CCCCN)n3cc([C@@H](N)CO)nn3)CC2)nc(N2CCN(C(=O)[C@H](CCCCN)n3cc([C@@H](N)CC(C)C)nn3)CC2)n1	-2	29*	-5	-4	3
C[C@@H]1CCCCO[C@H](CN(C)C(=O)NC2CCCCC2)[C@@H](C)CN([C@@H](C)CO)C(=O)c2cc(NC(=O)NC3CCCCC3)ccc2O1	3	0	nt	6	47*
C/C=C/c1ccc([C@H]2[C@@H](CO)N(C(=O)C3CCC3)[C@@H]2CNC(=O)CN(C)C)cc1	nt	nt	nt	-2	-2
C[C@H](CO)N1C[C@H](C)[C@@H](CN(C)C(=O)NC2CCCCC2)OCCCC[C@H](C)Oc2ccc(NC(=O)NC3CCCCC3)cc2C1=O	-1	1	nt	3	-9
CC(=O)c1ccc(OCCCC(=O)Nc2cc(Cl)ccc2-n2cncn2)cc1	-3	-1	-5	-2	56*
CCN1CCN(c2cc(C)c3cc(NC(=S)N(CC)CC)ccc3n2)CC1	3	25*	-20	8	nt
Cc1ccccc1-c1cc(C(=O)NCc2cccc(Br)c2)nn1CC1CC(c2cccc([N+](=O)[O-])c2)=NO1 (configuration not stated)	-10	0	-5	nt	34*
Cc1noc(C)c1S(=O)(=O)Nc1ccc2c(c1)C(=O)N([C@@H](C)CO)C[C@H](C)[C@H](CN(C)Cc1ccc3c(c1)OCO3)O2	3	-3	nt	1	32*
Cc1ccc(Sc2ccc(CN3CCCCC3)cc2[N+](=O)[O-])cc1	-4	29*	-1	-1	-1
COc1ccccc1S(=O)(=O)N[C@H]1CC[C@H](CCNC(=O)C2CCCCC2)O[C@H]1CO	-4	0	nt	-2	8
COc1cc(OC)cc(C(=O)NNC(=O)CCC(=O)c2cc(C)sc2C)c1	-2	-2	-15	0	73*
CCOc1ccc(NC(=O)Cc2ccccc2)c([N+](=O)[O-])c1	nt	nt	-5	nt	nt
CC(=O)Nc1ccc(S(=O)(=O)Nc2cccc(-n3cnnn3)c2)cc1	4	2	-3	-5	-5
Cc1ccc(NC(=O)COCC(=O)Nc2ccc(F)cc2)cc1	-2	-1	-4	24*	1
O=C(C[C@H]1CC[C@@H](NC(=O)CCN2CCCCC2)[C@H](CO)O1)NCc1ccc(Cl)c(Cl)c1	14	2	nt	-1	2
C[C@@H]1CN([C@H](C)CO)C(=O)c2cccc(NC(=O)Nc3ccc4c(c3)OCO4)c2O[C@@H]1CN(C)S(=O)(=O)c1cn(C)cn1	-17	0	nt	16*	-11
C[C@H](CO)N1C[C@H](C)[C@H](CN(C)C(=O)CCCN(C)C)OCCCC[C@H](C)Oc2ccc(NS(=O)(=O)c3ccc(F)cc3)cc2C1=O	-10	1	nt	1	-4
COc1ccc(NC(=O)Nc2ccc3c(c2)C(=O)N([C@H](C)CO)C[C@@H](C)[C@@H](CN(C)C(=O)Nc2ccc(C(F)(F)F)cc2)O3)cc1	-26	-10	nt	15*	-7
COc1ccc(S(=O)(=O)Nc2ccc3c(c2)C(=O)N([C@H](C)CO)C[C@@H](C)[C@@H](CN(C)Cc2ccc(Cl)c(Cl)c2)OCCCC[C@H](C)O3)cc1	-3	-15	nt	nt	-18
CCCN(C)C[C@@H]1Oc2cc(C#CC(C)C)ccc2S(=O)(=O)N([C@@H](C)CO)C[C@H]1C	14	3	nt	1	-5
Cc1ccc(Cc2c(-c3ccc(F)cc3)nc3cc(C)ccn23)cc1	-7	3	-12	15*	-3
COCC#Cc1ccc2c(c1)O[C@@H](CN(C)Cc1ccccn1)[C@H](C)CN([C@@H](C)CO)S2(=O)=O	1	-8	nt	-1	-1
COc1ccc(NCc2ccc(OC)c(Cn3ccnc3)c2)c(OC)c1	-7	34*	-3	0	6
C[C@@H]1CN([C@H](C)CO)C(=O)c2cc(/C=C/c3ccccc3)cnc2O[C@H]1CN(C)S(=O)(=O)c1ccc(F)cc1	0	3	nt	5	-7
COc1ccccc1-c1ccccc1[C@H]1[C@H](C#N)N(C(=O)C2CCC2)[C@H]1CO	-5	-1	nt	12	50*
Cn1c(-c2cccc(Br)c2)cnc1NCc1ccccc1O	-3	26*	-3	1	1

High-throughput results (PubChem)
